The target of data set [1] is Histamine H3 receptor (Rattus norvegicus, UniProt Q9QYN8). In words: In vitro binding affinity for rat histamine H3 receptor using [3H]N-alpha-methylhistamine. Put shortly:
(§1)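 Radioligand binding used membranes from cells transfected with cloned human or rat H3 receptors.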

The target of data set [2] is Histamine H3 receptor (Homo sapiens, UniProt Q9Y5N1). In words: In vitro binding affinity for human histamine H3 receptor using [3H]N-alpha-methylhistamine. An outline of the steps:
as §1

Data set [3] in a line: Maximum plasma concentration upon p.o. dose of 1 mg/kg in rats. Type of data set: ADME, organism-based. Set-up: dose 1 mg/kg, route oral. The note with it: rat, po.
Data set [4] is described as follows: Oral bioavailability in rat (dose 1 mg/kg). It is filed as ADME, organism-based. As to conditions: in vivo.
Data set [5] in a line: Area under plasma concentration curve of the compound upon i.v. dose of 1 mg/kg in rats. Type of data set: ADME, organism-based. On the set-up: dose 1 mg/kg, route intravenous. As to conditions: rat, in vivo, iv.
The nature of data set [6]: Plasma clearance upon i.v. dose of 1 mg/kg in rats. As to conditions: rat, iv. Type of data set: ADME, organism-based. Set-up: dose 1 mg/kg, route intravenous.
Data set [7] can be described thus: Terminal half life upon p.o. dose of 1 mg/kg in rats. Type of data set: ADME, organism-based. Set-up: dose 1 mg/kg, route oral. The note with it: rat, in vivo, po.
Data set [8] in a line: Area under plasma concentration curve of the compound upon p.o. dose of 1 mg/kg in rats. Type of data set: ADME, organism-based. On the set-up: dose 1 mg/kg, route oral. As to conditions: rat, in vivo, po.
Data set [9] is described as follows: Terminal half life upon i.v. dose of 1 mg/kg in rats. It is filed as ADME, organism-based. Set-up: dose 1 mg/kg, route intravenous. The note with it: rat, in vivo, iv.

The text below walks through data of ChEMBL document CHEMBL1141118, “Synthesis and SAR of 5-amino- and 5-(aminomethyl)benzofuran histamine H3 receptor antagonists with improved potency” (J Med Chem, 2005).

Each structure is given as a SMILES string.

Histamine H3 receptor (Rattus norvegicus, UniProt Q9QYN8), sequence (Q9QYN8 whole entry): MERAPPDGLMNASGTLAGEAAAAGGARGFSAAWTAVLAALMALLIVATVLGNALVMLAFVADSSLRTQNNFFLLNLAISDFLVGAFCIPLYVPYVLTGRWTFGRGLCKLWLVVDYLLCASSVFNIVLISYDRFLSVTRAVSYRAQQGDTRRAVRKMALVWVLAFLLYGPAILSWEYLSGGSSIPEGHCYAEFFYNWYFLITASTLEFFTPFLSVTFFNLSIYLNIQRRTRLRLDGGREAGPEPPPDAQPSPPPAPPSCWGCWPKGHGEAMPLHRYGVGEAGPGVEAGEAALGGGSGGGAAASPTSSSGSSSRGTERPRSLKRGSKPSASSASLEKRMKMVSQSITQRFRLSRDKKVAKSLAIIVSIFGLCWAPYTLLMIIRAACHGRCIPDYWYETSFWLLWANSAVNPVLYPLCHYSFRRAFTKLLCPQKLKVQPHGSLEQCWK
Histamine H3 receptor (Homo sapiens, UniProt Q9Y5N1), sequence (Q9Y5N1 whole entry): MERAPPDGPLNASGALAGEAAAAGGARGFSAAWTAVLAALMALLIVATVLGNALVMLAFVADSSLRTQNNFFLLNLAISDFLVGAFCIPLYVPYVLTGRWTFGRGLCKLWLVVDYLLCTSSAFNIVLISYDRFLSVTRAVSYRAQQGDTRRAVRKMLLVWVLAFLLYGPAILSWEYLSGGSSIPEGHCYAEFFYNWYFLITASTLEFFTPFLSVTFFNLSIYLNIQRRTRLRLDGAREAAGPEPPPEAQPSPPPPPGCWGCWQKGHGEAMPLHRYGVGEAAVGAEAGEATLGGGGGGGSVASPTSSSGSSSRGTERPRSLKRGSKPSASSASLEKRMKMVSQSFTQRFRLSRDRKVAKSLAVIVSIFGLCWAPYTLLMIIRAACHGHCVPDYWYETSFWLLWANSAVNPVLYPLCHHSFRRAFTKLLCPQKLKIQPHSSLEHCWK

As a reminder, the Ki is the dissociation constant of the complex between target and ligand, obtained from inhibition or displacement. As to `C[C@@H]1CCCN1CCc1cc2cc(Nc3ccc(C(F)(F)F)cn3)ccc2o1`, the figures for the inhibitory constant (Ki) in data set [1] and in data set [2] were 2.76 nM and 0.54 nM, respectively.
Regarding `C[C@@H]1CCCN1CCc1cc2cc(Nc3ncccc3[N+](=O)[O-])ccc2o1`, the Ki was 0.35 nM in [1] and 0.14 nM in data set [2].
For `C[C@@H]1CCCN1CCc1cc2cc(CNc3ncccc3C#N)ccc2o1` the same measures were 1.92 nM and 0.74 nM.
For `C[C@@H]1CCCN1CCc1cc2cc(Nc3ccc(C#N)cc3)ccc2o1` the same measures were 1.35 nM and 0.27 nM.
On to `C[C@@H]1CCCN1CCc1cc2cc(CNc3cc(C#N)nc(C#N)c3)ccc2o1`, for which the Ki came out at 0.4 nM in data set [1] and 0.13 nM in data set [2].
On to `C[C@@H]1CCCN1CCc1cc2cc(CNc3cncnc3)ccc2o1`, for which the inhibition constant (Ki) stood at 2.51 nM in data set [1] and 0.69 nM in data set [2].
Consider `Cc1ccc(C#N)c(Nc2ccc3oc(CCN4CCC[C@H]4C)cc3c2)n1`, for which the Ki came to 17.9 nM in data set [1] and 2.98 nM in data set [2].
For `C[C@@H]1CCCN1CCc1cc2cc(CNc3ccccc3[N+](=O)[O-])ccc2o1` the same measures were 0.87 nM and 0.31 nM.
By Cmax is commonly meant the maximum level reached in the sampled fluid or tissue. Usually bioavailability stands for dose-corrected exposure relative to a reference, in per cent. Low readings indicate little systemic uptake, high ones much systemic uptake. As a reminder, the AUC is the area under the concentration-time curve, a measure of exposure. Low values mean less exposure, high ones more exposure. The clearance is the rate of elimination divided by the concentration. A low value points to inefficient removal. In general, half-life refers to the time in which the quantity being followed falls by half. For `C[C@@H]1CCCN1CCc1cc2cc(-c3ccc(C#N)cc3)ccc2o1`, in data set [3], the highest concentration (Cmax) stood at 39.6 ng/mL. In data set [4], this compound gave a bioavailability of 61.8%. Further, the area under the curve (AUC) came out at 667 ng·h/mL in data set [5] and 426 ng·h/mL in data set [8]. In addition, the clearance in data set [6] worked out at 25.7 mL/min/kg. In addition, the half-life is 6.7 h in data set [7] and 5.7 h in [9].
On to `C[C@@H]1CCCN1CCc1cc2cc(Nc3cnccn3)ccc2o1`, for which the inhibitory constant (Ki) in data set [1] came out at 0.38 nM; in data set [2], 0.11 nM.
On the same counts, the results for `C[C@@H]1CCCN1CCc1cc2cc(CNc3ccc(Cl)nn3)ccc2o1` are 1.58 nM and 0.31 nM.
Consider `C[C@@H]1CCCN1CCc1cc2cc(CNc3ccc([N+](=O)[O-])cn3)ccc2o1`, for which the Ki was 1.19 nM in data set [1] and 0.3 nM in data set [2].
Turning to `C[C@@H]1CCCN1CCc1cc2cc(CNc3ccc([N+](=O)[O-])cc3)ccc2o1`, the figures for the Ki in data set [1] and in data set [2] were 2.12 nM and 0.74 nM, respectively.
Consider `C[C@@H]1CCCN1CCc1cc2cc(CNc3ncc(Br)cn3)ccc2o1`, for which the inhibition constant Ki in [1] was 4.02 nM; in data set [2] it was 1.22 nM.
For `C[C@@H]1CCCN1CCc1cc2cc(Nc3ccc([N+](=O)[O-])cn3)ccc2o1`, the inhibitory constant (Ki) in [1] amounted to 0.11 nM; in data set [2], 0.05 nM.
`CCc1cnc(Nc2ccc3oc(CCN4CCC[C@H]4C)cc3c2)nc1` showed a Cmax in [3] of 16.2 ng/mL. Also, the bioavailability in [4] is 29%. The inhibition constant (Ki) in data set [1] was found to be 2.51 nM; in data set [2], 0.62 nM. In addition, the AUC amounted to 355 ng·h/mL in [5] and 103 ng·h/mL in [8]. This compound gave a clearance in data set [6] of 47 mL/min/kg. In addition, the half-life in data set [7] is 4.8 h; in [9], 3.7 h.
For `C[C@@H]1CCCN1CCc1cc2cc(CNc3nccnc3C#N)ccc2o1`, the Ki in data set [1] came out at 3.96 nM; in data set [2] it was 1.04 nM.
Take `C[C@@H]1CCCN1CCc1cc2cc(CNc3cnccn3)ccc2o1`: the inhibition constant (Ki) is 0.8 nM in data set [1] and 0.29 nM in data set [2].
For the compound `C[C@@H]1CCCN1CCc1cc2cc(Nc3cncnc3)ccc2o1`, the bioavailability in [4] was found to be 0%. Further, the Ki came out at 0.27 nM in data set [1] and 0.08 nM in data set [2]. In addition, the values for the AUC in data set [5] and in data set [8] were 35.9 ng·h/mL and 0 ng·h/mL, respectively. The compound also had a clearance in [6] of 475 mL/min/kg. Moreover, the half-life in [9] was 0.3 h.
On to `C[C@@H]1CCCN1CCc1cc2cc(CNc3cccc(C#N)c3)ccc2o1`, for which the inhibition constant Ki in data set [1] was 1.18 nM; in data set [2], 0.4 nM.
Consider `CCc1cnc(NCc2ccc3oc(CCN4CCC[C@H]4C)cc3c2)nc1`, for which, in data set [3], the highest level (Cmax) was 7.1 ng/mL. Further, in [4], the bioavailability was found to be 9%. Further, the Ki in data set [1] amounted to 0.58 nM; in [2] it was 0.33 nM. Moreover, the values for the AUC in data set [5] and in data set [8] were 210 ng·h/mL and 18.9 ng·h/mL, respectively. Further, the clearance in data set [6] is 79.8 mL/min/kg. For the same compound, the half-life in data set [9] is 1.7 h.
As to `C[C@@H]1CCCN1CCc1cc2cc(CNc3ccc(C(=O)C(F)(F)F)cc3)ccc2o1`, the results for the inhibition constant Ki in data set [1] and in data set [2] were 2.36 nM and 0.74 nM, respectively.
The compound `C[C@@H]1CCCN1CCc1cc2cc(CNc3ncccn3)ccc2o1` yielded a Cmax in [3] of 34.5 ng/mL. For the same compound, in [4], the bioavailability stood at 20.6%. Also, the figures for the inhibitory constant (Ki) in data set [1] and in data set [2] were 3.27 nM and 0.84 nM, respectively. Besides, the area under the curve (AUC) was found to be 350 ng·h/mL in [5] and 72.1 ng·h/mL in data set [8]. This compound also gave a clearance in data set [6] of 47.7 mL/min/kg. For the same compound, the half-life is 1.7 h in [7] and 1 h in data set [9].
`C[C@@H]1CCCN1CCc1cc2cc(Nc3ncccn3)ccc2o1`: the Ki in data set [1] was found to be 2.01 nM; in data set [2], 0.31 nM.
For `C[C@@H]1CCCN1CCc1cc2cc(CNc3ccc(C#N)cn3)ccc2o1`, the Ki worked out at 1.42 nM in [1] and 0.34 nM in data set [2].
On to `C[C@@H]1CCCN1CCc1cc2cc(CNc3ncc([N+](=O)[O-])s3)ccc2o1`, for which the inhibition constant Ki in [1] worked out at 0.68 nM; in data set [2] it was 0.19 nM.
Regarding `C[C@@H]1CCCN1CCc1cc2cc(Nc3cccc(C#N)c3)ccc2o1`, the inhibition constant (Ki) in data set [1] turned out to be 1.47 nM; in [2] it was 0.29 nM.
For `C[C@@H]1CCCN1CCc1cc2cc(CNc3ncc([N+](=O)[O-])cc3[N+](=O)[O-])ccc2o1`, the Ki worked out at 2.88 nM in data set [1] and 0.71 nM in [2].
As for `C[C@@H]1CCCN1CCc1cc2cc(CNc3ncccc3[N+](=O)[O-])ccc2o1`, the figures for the inhibition constant (Ki) in data set [1] and in data set [2] were 2.71 nM and 0.43 nM, respectively.
For `C[C@@H]1CCCN1CCc1cc2cc(Nc3ccccc3[N+](=O)[O-])ccc2o1` the same measures were 0.87 nM and 0.22 nM.
